Results from ChEMBL document CHEMBL1141574, “A comparison of chloroambucil- and xylene-containing polyamines leads to improved ligands for accessing the polyamine transport system” (J Med Chem, 2008).

What was measured:
[1] = Inhibition of [3H]spermidine uptake at PAT in mouse L1210 cells; format: cell-based
[2] = system: L1210; test: Cytotoxicity against mouse L1210 cells in presence of ODC inhibitor difluoromethylornithine; format: functional, cell-based
[3] = system: L1210; test: Cytotoxicity against mouse L1210 cells after 24 hrs in presence of spermidine; format: functional, cell-based; conditions: L1210, 24 h
[4] = system: polyamine transporter (PAT); test: Ratio of IC50 for PAT deficient CHO-MG cells to IC50 for PAT active CHO cells; format: cell-based, Cricetulus griseus; conditions: chinese hamster, PAT-deficient CHO-MG cells and PAT-active CHO cells; read-out: Ratio IC50
Procedure, shortened: (§1)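 CHO and CHO-MG grown in RPMI with 10% FCS, glutamine, penicillin/streptomycin and 2 mM aminoguanidine; CHO-MG medium also has L-proline (2 µg/mL); 37 °C, 5% CO2. Cells plated at 1 × 10⁴ cells/mL and drug added after overnight incubation. After 48 h exposure, growth read as MTT formazan absorbance at 540 nm. IC50 is the concentration giving 50% reduction in relative growth; ratio is CHO-MG IC50 over CHO IC50.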

[5] = system: FL5.12; test: Induction of apoptosis in 2 ng/ml IL3-induced mouse FL5.12A cells at 10 uM; format: functional
Procedure, shortened: (§2)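 FL5.12A pro-B cells in RPMI1640 with 10% heat-inactivated FCS, antibiotics and IL-3 (2, 0.1 or 0 ng/mL) at 37 °C, 5% CO2. Preincubated 24 h at 5 × 10⁶ cells/well, then given 10 µM compound with aminoguanidine for 24 h. Result is % annexin-positive cells; run in triplicate.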

[6] = system: FL5.12; test: Induction of apoptosis in 0.1 ng/ml IL3-induced mouse FL5.12A cells at 10 uM; format: functional; procedure, shortened: as §2
[7] = system: FL5.12; test: Induction of apoptosis in mouse FL5.12A cells at 10 uM; format: functional; procedure, shortened: as §2
[8] = system: FL5.12; test: Induction of apoptosis in mouse FL5.12A cells at 10 uM in presence of spermidine; format: functional
Procedure, shortened: (§3)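 FL5.12A cells held 24 h at 2, 0.1 or 0 ng/mL IL-3 (5 × 10⁶ cells/well), then treated with compound overnight with or without spermidine (100 µM). Apoptosis read as % annexin-V-FITC-positive cells by flow cytometry; run in duplicate.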

[9] = system: FL5.12; test: Induction of apoptosis in 2 ng/ml IL3-induced mouse FL5.12A cells at 10 uM in presence of spermidine; format: functional; procedure, shortened: as §3
[10] = system: FL5.12; test: Induction of apoptosis in 0.1 ng/ml IL3-induced mouse FL5.12A cells at 10 uM in presence of spermidine; format: functional; procedure, shortened: as §3
[11] = system: CHO; test: Cytotoxicity against PAT active CHO cells after 48 hrs; format: cell-based; conditions: Cricetulus griseus; procedure, shortened: as §1
[12] = system: L1210; test: Cytotoxicity against mouse L1210 cells after 48 hrs; format: functional, cell-based; conditions: L1210, 48 h
Procedure, shortened: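 L1210 cells in early to mid log phase, viability checked by trypan blue, grown in RPMI with 10% FCS, glutamine, antibiotics and 2 mM aminoguanidine at 37 °C, 5% CO2. Seeded at 6 × 10⁴ cells/mL with drug added at seeding. After 48 h exposure, growth read as MTT formazan at 540 nm. IC50 is the concentration reducing relative growth by 50%.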

[13] = system: CHO-MG; test: Cytotoxicity against PAT deficient CHO-MG cells after 48 hrs; format: cell-based; conditions: Cricetulus griseus; procedure, shortened: as §1
[14] = system: L1210; test: Cytotoxicity against mouse L1210 cells after 24 hrs in presence of 100 uM spermidine; format: functional, cell-based; conditions: L1210, 24 h
[15] = Induction of apoptosis in 2 ng/ml IL3-induced mouse FL5.12A cells at 10 uM after DMSO shock; format: functional
Procedure, shortened: (§4)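 FL5.12A pro-B cells in RPMI1640 with 10% heat-inactivated FCS and 1 mM aminoguanidine, 37 °C, 5% CO2. Preincubated 24 h with IL-3 at the stated level (5 × 10⁶ cells/well), then dosed overnight without spermidine. Washed, shocked 2 min in 10% DMSO, washed twice with Hank's, and held 2 h at 37 °C.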

[16] = Induction of apoptosis in 0.1 ng/ml IL3-induced mouse FL5.12A cells at 10 uM after DMSO shock; format: functional; procedure, shortened: as §4
[17] = system: FL5.12; test: Induction of apoptosis in mouse FL5.12A cells at 10 uM after DMSO shock; format: functional
Procedure, shortened: (§5)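 FL5.12A cells held 24 h at 2, 0.1 or 0 ng/mL IL-3 (5 × 10⁶ cells/well), treated overnight with or without spermidine (100 µM), then washed and exposed to 10% DMSO for 2 min. Washed twice in Hank's medium and incubated 2 h at 37 °C. Apoptosis read as % annexin-V-FITC-positive cells; run in duplicate.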

[18] = Induction of apoptosis in 2 ng/ml IL3-induced mouse FL5.12A cells treated after DMSO shock at 10 uM in presence of spermidine; format: functional
Procedure, shortened: (§6)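 FL5.12A pro-B cells in RPMI1640 with 10% heat-inactivated FCS and 1 mM aminoguanidine, 37 °C, 5% CO2. Preincubated 24 h at the stated IL-3 level (5 × 10⁶ cells/well), then dosed overnight with spermidine 100 µM. Washed, shocked 2 min in 10% DMSO, washed twice in Hank's, and held 2 h at 37 °C.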

[19] = Induction of apoptosis in 0.1 ng/ml IL3-induced mouse FL5.12A cells treated after DMSO shock at 10 uM in presence of spermidine; format: functional; procedure, shortened: as §6
[20] = system: FL5.12; test: Induction of apoptosis in mouse FL5.12A cells treated after DMSO shock at 10 uM in presence of spermidine; format: functional; procedure, shortened: as §5
[21] = Chemical stability in phosphate buffer assessed as degraded compound after 48 hrs; format: physicochemical; conditions: read-out: Activity
Procedure, shortened: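 NMR in phosphate buffer, pD 7.4, in D2O; sample held 48 h at 37 °C, then the fraction of conjugate degraded was read.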

| Structure (SMILES) | Ki [1] [µM] | IC50 [2] [nM] | IC50 [3] [µM] | selectivity ratio [4] | Activity [5] [%] | Activity [6] [%] | Activity [7] [%] | IC50 [11] [nM] | IC50 [12] [µM] | IC50 [13] [µM] | other results |
| --- | --- | --- | --- | --- | --- | --- | --- | --- | --- | --- | --- |
| Cl.NCCCCNCCCCNCc1c2ccccc2cc2ccccc12 | 1.8 | 90 | 0.83 | 148 | 67.71 | 80.41 | >95 |  |  |  | Activity [8]: 46.2%; Activity [9]: 37.3%; Activity [10]: 33.87% |
| NCCCCNCCCCNCc1cccc2ccccc12 | 3.8 | 430 |  | > 164 |  |  |  | 600 |  |  |  |
| NCCCCNCCCCNCc1ccc(CNCCCCNCCCCN)cc1 | 0.52 | 360 | 6.89 | 677 |  |  |  | 74 | 0.16 | 50.2 |  |
| NCCCNCCCCNCc1ccc(N(CCCl)CCCl)cc1 | 12.4 |  | 8.13 | 1 |  |  |  | > 100000 | 8.14 | > 100 |  |
| Cl.Cl.NCCCCNCc1c2ccccc2cc2ccccc12 | 32.2 | 9780 |  | 1 | >95 | >95 | >95 | 7700 |  |  | IC50 [14]: 6.96 µM; Activity [8]: 35.32%; Activity [9]: 47.28%; Activity [10]: 35.59% |
| NCCCCNCCCN [SPERMIDINE] |  |  |  |  | 5.52 | 6.07 | 58.16 |  |  |  |  |
| O=C(O)CCCc1ccc(N(CCCl)CCCl)cc1 [CHLORAMBUCIL] | > 150 |  |  | 1.32 |  |  |  | 84500 | 14.1 | 111 |  |
| NCCCCNCCCCNCc1ccccc1 | 4.5 |  |  |  |  |  |  |  | 36.3 | > 1000 |  |
| Cl.NCCCCNCCCCNCc1c2ccccc2c(CNCCCCNCCCCN)c2ccccc12 | 0.39 | 220 | 5.52 | > 2220 | 5.56 | 6.07 | 8.64 | 45 | 0.78 | > 100 | Activity [15]: 44.7%; Activity [16]: 56.7%; Activity [17]: 67.53%; Activity [18]: 12.9%; Activity [19]: 10.2%; Activity [20]: 16.69% |
| NCCCCNCCCCNCc1ccc(N(CCCl)CCCl)cc1 | 5.97 |  | 31.1 | 1 |  |  |  | > 100000 | 35.4 | > 100 | degraded at 48 h [21]: 89% |
| N=C(N)NN [PIMAGEDINE] |  |  |  |  | 5.17 | 3.72 | 79.69 |  |  |  |  |
| NCCCCNCCCCNCc1ccc(CNCCCCNCCCCN)c2ccccc12 | 0.17 |  | 6.42 | > 833 |  |  |  | 120 | 0.25 | > 100 |  |
| NCCCCNCCCNCc1ccc(N(CCCl)CCCl)cc1 | 2.66 |  | 7.83 | 1 |  |  |  | > 100000 | 6.53 | > 100 |  |
